Measured values from ChEMBL document CHEMBL1137451, “Synthesis and evaluation of antifungal properties of a series of the novel 2-amino-5-oxo-4-phenyl-5,6,7,8-tetrahydroquinoline-3-carbonitrile and its analogues” (Bioorg Med Chem, 2007).
≈ marks a conversion by molar mass, not a printed value. Calls of active or inactive are those of the source. The rule behind the calls is not given here.

How the values were obtained:
Candida albicans [1] = assay: Antifungal activity against Candida albicans 1 at 60 ug/disc after 24 hrs by disc diffusion method; assay type: functional; details: read-out: IZ
Outline: (§1)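 Yeast suspensions (C. albicans strains 1, 2) and mycelial suspensions (F. oxysporum strains 1, 2; Mucor sp.) spread on YPG (0.3% yeast extract, 0.5% peptone, 1% glucose) or PDA agar. Compound applied on filter-paper discs at the stated amount; 28 °C, 24 h. Read-out is inhibition zone diameter. Controls: 50% v/v DMSO vehicle, cycloheximide, amphotericin B.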

Candida albicans [2] = assay: Antifungal activity against Candida albicans 1 at 40 ug/disc after 24 hrs by disc diffusion method; assay type: functional; details: for zone of inhibition at 40 µg/disc: read-out: IZ; outline: as §1
Candida albicans [3] = assay: Antifungal activity against Candida albicans 1 at 100 ug/disc after 24 hrs by disc diffusion method; assay type: functional; details: read-out: IZ; outline: as §1
Candida albicans [4] = assay: Antifungal activity against Candida albicans 2 at 40 ug/disc after 24 hrs by disc diffusion method; assay type: functional; details: for zone of inhibition at 40 µg/disc: read-out: IZ; outline: as §1
Candida albicans [5] = assay: Antifungal activity against Candida albicans 2 at 60 ug/disc after 24 hrs by disc diffusion method; assay type: functional; details: read-out: IZ; outline: as §1
Candida albicans [6] = assay: Antifungal activity against Candida albicans 2 at 100 ug/disc after 24 hrs by disc diffusion method; assay type: functional; details: read-out: IZ; outline: as §1
Fusarium oxysporum [7] = assay: Antifungal activity against Fusarium oxysporum 1 at 40 ug/disc after 24 hrs by disc diffusion method; assay type: functional; details: for zone of inhibition at 40 µg/disc: read-out: IZ; outline: as §1
Fusarium oxysporum [8] = assay: Antifungal activity against Fusarium oxysporum 1 at 60 ug/disc after 24 hrs by disc diffusion method; assay type: functional; details: read-out: IZ; outline: as §1
Fusarium oxysporum [9] = assay: Antifungal activity against Fusarium oxysporum 1 at 100 ug/disc after 24 hrs by disc diffusion method; assay type: functional; details: read-out: IZ; outline: as §1
Fusarium oxysporum [10] = assay: Antifungal activity against Fusarium oxysporum 2 at 40 ug/disc after 24 hrs by disc diffusion method; assay type: functional; details: for zone of inhibition at 40 µg/disc: read-out: IZ; outline: as §1
Fusarium oxysporum [11] = assay: Antifungal activity against Fusarium oxysporum 2 at 60 ug/disc after 24 hrs by disc diffusion method; assay type: functional; details: read-out: IZ; outline: as §1
Fusarium oxysporum [12] = assay: Antifungal activity against Fusarium oxysporum 2 at 100 ug/disc after 24 hrs by disc diffusion method; assay type: functional; details: read-out: IZ; outline: as §1
Mucor [13] = assay: Antifungal activity against Mucor at 40 ug/disc after 24 hrs by disc diffusion method; assay type: functional; details: for zone of inhibition at 40 µg/disc: read-out: IZ; outline: as §1
Mucor [14] = assay: Antifungal activity against Mucor at 60 ug/disc after 24 hrs by disc diffusion method; assay type: functional; details: read-out: IZ; outline: as §1
Mucor [15] = assay: Antifungal activity against Mucor at 100 ug/disc after 24 hrs by disc diffusion method; assay type: functional; details: read-out: IZ; outline: as §1
Candida albicans [16] = assay: Antifungal activity against Candida albicans 1 after 24 hrs by disc diffusion method; assay type: functional
Outline: (§2)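 Disc diffusion on Candida albicans strains 1 and 2 (yeast suspension), Fusarium oxysporum strains 1 and 2 and Mucor sp. (mycelial suspension), spread on YPG or PDA agar. Compound at graded amounts per filter-paper disc, 28 °C for 24 h. MIC taken as the lowest amount giving a 2 mm inhibition zone. Controls: 50% v/v DMSO vehicle, cycloheximide, amphotericin B.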

Candida albicans [17] = assay: Antifungal activity against Candida albicans 2 after 24 hrs by disc diffusion method; assay type: functional; outline: as §2
Fusarium oxysporum [18] = assay: Antifungal activity against Fusarium oxysporum 1 after 24 hrs by disc diffusion method; assay type: functional; outline: as §2
Fusarium oxysporum [19] = assay: Antifungal activity against Fusarium oxysporum 2 after 24 hrs by disc diffusion method; assay type: functional; outline: as §2
Mucor [20] = assay: Antifungal activity against Mucor at after 24 hrs by disc diffusion method; assay type: functional; outline: as §2
Benjaminiella poitrasii [21] = assay: Inhibition of Benjaminiella poitrasii chitin synthase at 4 ug/mL
Outline: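 Chitin synthase from Benjaminiella poitrasii measured with and without compound at 4 µg/ml, using a non-radioactive chitin synthase assay. Nikkomycin Z used as reference.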

Benjaminiella poitrasii [22] = assay: Inhibition of yeast hypha transition at 20 ug/mL after 4 hrs
MCF7 [23] = assay: Antiproliferative activity against human MCF7 cells assessed as cell viability by MTT assay; assay type: functional, cell-based
Outline: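 MCF-7 cells in MEM with 10% FBS, 37 °C, 5% CO2, seeded 10,000/well, adhered 24 h. Treated 48 h at 0, 1, 10, 100, 1000 or 2000 µg/ml (DMSO stock diluted in medium), then 24 h recovery. MTT 4 h, 2-propanol solubilisation, A570 against 630 nm. DMSO carrier set as 100% growth; IC50 taken from the dose curve; triplicates.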

Hep 3B2 [24] = assay: Antiproliferative activity against human Hep3B cells upto 400 ug/mL assessed as cell viability by MTT assay; assay type: functional, cell-based
Outline: (§3)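 Hep3B or MCF-7 cells in MEM with 10% heat-inactivated FBS at 37 °C, 5% CO2, seeded 10,000/well and left to adhere 24 h. Exposed 48 h to compound diluted from 4 mg/ml DMSO stock, then 24 h in fresh medium. MTT (1 mg/ml, 4 h), formazan dissolved in 2-propanol, read at 570 nm (630 nm reference). DMSO-only wells set as 100% growth; triplicates.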

MCF7 [25] = assay: Antiproliferative activity against human MCF7 cells at 1 mg/mL assessed as cell viability by MTT assay; assay type: functional, cell-based; outline: as §3
Hep 3B2 [26] = assay: Antiproliferative activity against human Hep3B cells at 1 mg/mL assessed as cell viability by MTT assay; assay type: functional, cell-based; outline: as §3

SMILES | zone of inhibition at 60 µg/disc (Candida albicans [1]) | zone of inhibition at 100 µg/disc (Candida albicans [3]) | zone of inhibition at 60 µg/disc (Candida albicans [5]) | zone of inhibition at 100 µg/disc (Candida albicans [6]) | zone of inhibition at 60 µg/disc (Fusarium oxysporum [8]) | zone of inhibition at 100 µg/disc (Fusarium oxysporum [9]) | zone of inhibition at 60 µg/disc (Fusarium oxysporum [11]) | zone of inhibition at 100 µg/disc (Fusarium oxysporum [12]) | zone of inhibition at 60 µg/disc (Mucor [14]) | zone of inhibition at 100 µg/disc (Mucor [15]) | MIC (Candida albicans [16]) | MIC (Candida albicans [17]) | MIC (Fusarium oxysporum [18]) | MIC (Fusarium oxysporum [19]) | MIC (Mucor [20]) | inhibition (Benjaminiella poitrasii [21]) | inhibition at 20 µg/mL (Benjaminiella poitrasii [22]) | zone of inhibition at 40 µg/disc (Candida albicans [2]) | zone of inhibition at 40 µg/disc (Candida albicans [4]) | zone of inhibition at 40 µg/disc (Fusarium oxysporum [7]) | also measured
CC(=O)N(C(C)=O)c1nc2c(c(-c3ccc(C)cc3)c1C#N)C(=O)CCC2 | 4 mm | 6 mm | 4 mm | 6 mm | 2 mm | 4 mm | 2 mm | 4 mm | 7 mm | 10 mm | 60 µg/disc | 60 µg/disc | 60 µg/disc | 60 µg/disc | 40 µg/disc | 61% | 90% | – | – | – | Activity (Candida albicans [2]): inactive; Activity (Candida albicans [4]): inactive; Activity (Fusarium oxysporum [7]): inactive; Activity (Fusarium oxysporum [10]): inactive; zone of inhibition at 40 µg/disc (Mucor [13]): 3 mm
N#Cc1c(N)nc2c(c1-c1cccc([N+](=O)[O-])c1)C(=O)CCC2 | 4 mm | 7 mm | 4 mm | 7 mm | 4 mm | 7 mm | 4 mm | 7 mm | 9 mm | 15 mm | 40 µg/disc | 40 µg/disc | 20 µg/disc | 20 µg/disc | 60 µg/disc | 81% | 85% | 3 mm | 3 mm | 3 mm | zone of inhibition at 40 µg/disc (Fusarium oxysporum [10]): 3 mm; Activity (Mucor [13]): inactive; IC50 (MCF7 [23]): 293 µg/mL (≈ 952 µM); Activity (Hep 3B2 [24]): Non-toxic; Activity (MCF7 [25]): Toxic; Activity (Hep 3B2 [26]): Toxic
N#Cc1c(N)nc2c(c1-c1ccccc1Cl)C(=O)CCC2 | 2 mm | 4 mm | 2 mm | 4 mm | 3 mm | 6 mm | 3 mm | 6 mm | 7 mm | 10 mm | 60 µg/disc | 60 µg/disc | 40 µg/disc | 40 µg/disc | 60 µg/disc | 86% | 95% | – | – | 2 mm | Activity (Candida albicans [2]): inactive; Activity (Candida albicans [4]): inactive; zone of inhibition at 40 µg/disc (Fusarium oxysporum [10]): 2 mm; Activity (Mucor [13]): inactive
CC(=O)Nc1nc2c(c(-c3cccc(N4C(=O)C=CC4=O)c3)c1C#N)C(=O)CCC2 | 2 mm | 7 mm | 2 mm | 7 mm | 2 mm | 6 mm | 2 mm | 6 mm | 9 mm | 11 mm | 40 µg/disc | 40 µg/disc | 40 µg/disc | 40 µg/disc | 40 µg/disc | 91% | 95% | 2 mm | 2 mm | 2 mm | zone of inhibition at 40 µg/disc (Fusarium oxysporum [10]): 2 mm; zone of inhibition at 40 µg/disc (Mucor [13]): 8 mm; IC50 (MCF7 [23]): 50 µg/mL (≈ 125 µM); Activity (Hep 3B2 [24]): Non-toxic; Activity (MCF7 [25]): Toxic; Activity (Hep 3B2 [26]): Toxic
N#Cc1c(N)nc2c(c1-c1ccc(F)cc1)C(=O)CCC2 | 4 mm | 6 mm | 4 mm | 6 mm | 3 mm | 7 mm | 3 mm | 7 mm | 9 mm | 12 mm | 40 µg/disc | 40 µg/disc | 40 µg/disc | 40 µg/disc | 60 µg/disc | 81% | 95% | 2 mm | 2 mm | – | Activity (Fusarium oxysporum [7]): inactive; Activity (Fusarium oxysporum [10]): inactive; Activity (Mucor [13]): inactive
C[C@@H]1[C@H](O)[C@@H](C)/C=C/C=C/C=C/C=C/C=C/C=C/C=C/[C@H](O[C@@H]2O[C@H](C)[C@@H](O)[C@H](N)[C@@H]2O)C[C@@H]2O[C@](O)(C[C@@H](O)C[C@@H](O)[C@H](O)CC[C@@H](O)C[C@@H](O)CC(=O)O[C@H]1C)C[C@H](O)[C@H]2C(=O)O [AMPHOTERICIN B] | 7 mm | 12 mm | 7 mm | 12 mm | 6 mm | 9 mm | 6 mm | 9 mm | 7 mm | 10 mm | 40 µg/disc | 40 µg/disc | 40 µg/disc | 40 µg/disc | 40 µg/disc | – | – | 4 mm | 4 mm | 2 mm | zone of inhibition at 40 µg/disc (Fusarium oxysporum [10]): 3 mm; zone of inhibition at 40 µg/disc (Mucor [13]): 5 mm; IC50 (MCF7 [23]): 60 µg/mL (≈ 64.9 µM); Activity (Hep 3B2 [24]): Non-toxic; Activity (MCF7 [25]): Toxic; Activity (Hep 3B2 [26]): Toxic
Cc1ccc(-c2c(C#N)c(N)nc3c2C(=O)CCC3)cc1 | 4 mm | 7 mm | 4 mm | 7 mm | 3 mm | 7 mm | 3 mm | 7 mm | 10 mm | 14 mm | 40 µg/disc | 40 µg/disc | 40 µg/disc | 40 µg/disc | 60 µg/disc | 91% | 90% | 3 mm | 3 mm | 2 mm | zone of inhibition at 40 µg/disc (Fusarium oxysporum [10]): 2 mm; Activity (Mucor [13]): inactive
N#Cc1c(N)nc2c(c1-c1ccc(Cl)cc1)C(=O)CCC2 | 3 mm | 5 mm | 3 mm | 5 mm | 4 mm | 7 mm | 4 mm | 7 mm | 7 mm | 10 mm | 40 µg/disc | 40 µg/disc | 60 µg/disc | 60 µg/disc | 60 µg/disc | 81% | 95% | 2 mm | 2 mm | – | Activity (Fusarium oxysporum [7]): inactive; Activity (Fusarium oxysporum [10]): inactive; Activity (Mucor [13]): inactive
N#Cc1c(N)nc2c(c1-c1cccc(N)c1)C(=O)CCC2 | 3 mm | 6 mm | 3 mm | 6 mm | 3 mm | 5 mm | 3 mm | 5 mm | 7 mm | 10 mm | 60 µg/disc | 60 µg/disc | 40 µg/disc | 40 µg/disc | 40 µg/disc | 76% | 95% | – | – | 2 mm | Activity (Candida albicans [2]): inactive; Activity (Candida albicans [4]): inactive; zone of inhibition at 40 µg/disc (Fusarium oxysporum [10]): 2 mm; zone of inhibition at 40 µg/disc (Mucor [13]): 5 mm
